An excerpt weighted towards active compounds, which were near 2.9% of everything screened.
PGC1a acetyl inh – inhibitors of PGC1a acetylation signal, primary screen, cell-based, U2OS, AlphaScreen, inhibitor mode. AlphaScreen anti-acetyl-lysine; with virally co-expressed GCN5 acetyltransferase. inhibition, % at 15.6 µM. actives 0.17% (n = 350,000);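 active = every replicate shows inhibition of at least 40%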;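 also: 0% = neutral control wells and 100% = positive control wells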
S100A4 MyoIIA – inhibitors of S100A4-myosin IIA peptide binding, primary screen, biochemical, fluorescence polarization, TAMRA-MyoIIA peptide | Protein S100-A4 (Homo sapiens), P26447 | inhibition, % at 10.7 µM | actives 0.14% (n = 360,000) | AID 652163, 2013;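 active = mean inhibition of at least 70% across replicates, with every replicate also reaching that level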
Target sequence (P26447 whole entry, looked up): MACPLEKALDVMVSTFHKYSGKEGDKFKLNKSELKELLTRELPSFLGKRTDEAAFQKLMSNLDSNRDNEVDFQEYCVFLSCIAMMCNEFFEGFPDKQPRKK
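Assay system: human S100A4 monomer with TAMRA-labelled myosin IIA peptide / Buffer or medium: Calcium-containing HEPES buffer, pH 7.2 / Reagent: TAMRA-labelled myosin IIA heavy-chain peptide probe, 5 nM / Compound: one dose per compound / Timing: polarization read 5 min after assay mix addition, stable 5–60 min / Benchmarks: neutral control DMSO, positive control TFP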
DENV2 CPE rescue – inhibitors of DENV2 cytopathic effect, primary screen, cell-based, plate reader, single concentration | DENV2-infected cells, cytopathic effect rescue | CPE inhibition, % at 9.99 µM | actives 1.7% (n = 350,000) | AID 651640, 2012; in the data active = CPE inhibition above about 20%, passing the limit was not always enough; tested in BHK-21 cells;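 also: 0% = median of neutral control wells and 100% = median of positive control wells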
C2C12 statin – suppressors of statin myotoxicity in C2C12 myotubes, primary screen, cell-based, single point, plate reader. C2C12 myotubes + simvastatin, ATP luminescence, 48 h; scaled: DMSO 0, geranylgeraniol control 100. rescue of ATP level, % at 7.49 µM. actives 0.78% (n = 330,000);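 active = mean ATP rescue above about 67%, or every replicate alone reaching that limit, limit read from the data, passing the limit was not always enough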;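 also: myotubes were challenged with 10 µM simvastatin during compound exposure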
SIRT5 block – SIRT5 desuccinylase inhibitors, primary screen, biochemical, fluorescence imaging, single point, set 5; NAD-dependent protein deacylase sirtuin-5, mitochondrial (Homo sapiens), Q9NXA8; Purified SirT5, succinyl-peptide AMC, trypsin-coupled fluorescence; inhibition, % at 15 µM; actives 1.1% (n = 330,000); in the data active = inhibition above about 15%
Target sequence (Q9NXA8 whole entry, looked up): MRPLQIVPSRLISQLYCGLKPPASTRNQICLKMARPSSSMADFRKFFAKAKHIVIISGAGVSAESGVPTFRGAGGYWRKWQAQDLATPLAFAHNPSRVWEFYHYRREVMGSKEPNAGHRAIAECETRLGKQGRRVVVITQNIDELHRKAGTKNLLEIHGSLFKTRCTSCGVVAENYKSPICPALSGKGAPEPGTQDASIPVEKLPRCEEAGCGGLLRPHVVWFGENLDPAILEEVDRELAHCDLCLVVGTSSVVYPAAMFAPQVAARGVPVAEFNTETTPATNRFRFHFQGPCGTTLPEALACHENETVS
Numbers without * were called inactive; · = not tested or not shown; ! = not active in a repeat.

SMILES | PGC1a acetyl inh | S100A4 MyoIIA | DENV2 CPE rescue | C2C12 statin | SIRT5 block
Cc1cc(OCc2cc(C(=O)N(C)C(C)c3ccccn3)no2)cc(C)c1Cl (centres undefined) | -2.4 | -9.8 | 31.3* | -1.1 | 7.1
CN1CCN(C(=O)C[C@H]2CC[C@@H]3[C@H](COC[C@@H](O)CN3CC3CCOCC3)O2)CC1 | 9.1 | 7.3 | -0.5 | 3.4 | 0.5
COc1ccc(NC(=O)N(C)C[C@H]2Oc3ccc(NS(=O)(=O)c4ccc(OC)cc4)cc3C(=O)N([C@@H](C)CO)C[C@H]2C)cc1 | -13.5 | 8.7 | -7.7 | 73.2* | -2.7
C[C@H]1CCCCO[C@@H](CN(C)C(=O)Cc2ccccc2)[C@@H](C)CN([C@@H](C)CO)C(=O)c2cc(NS(=O)(=O)c3ccc(F)cc3)ccc2O1 | 14.5 | · | -13.9 | · | ·
CCOC(=O)/C=C/c1cc(F)ccc1O | · | -2.6 | 20.7* | · | 0.6
Cc1onc(-c2ccccc2Cl)c1C(=O)Nc1nnc(-c2cccc([N+](=O)[O-])c2)s1 | 8.5 | -4.0 | 7.3 | -15.5 | 3.5
CCOC(=O)C1C(c2cc(OC)c(O)c(OC)c2)NC(=S)NC1(O)C(F)(F)F (centres undefined) | -9.3 | -1.6 | 4.5 | -5.5 | -0.8
COC(=O)[C@@]12CCCCN1[C@H](c1ccc(-c3ccc(F)cc3)cc1)[C@H]1C(=O)N(C)C(=O)[C@H]12 | -5.4 | 4.7 | 39.0* | 1.2 | ·
C#Cc1ccc(CN2CCCC(C(=O)Nc3ccccc3Oc3cccnc3)C2)cc1 (centres undefined) | -1.4 | -1.8 | -5.2 | 91.4* | -13.2
CN1C(=O)c2cc(NC(=O)NCc3ccccc3)ccc2OC[C@@H]2O[C@@H](CC(=O)NCC3CCCCC3)CC[C@H]21 | -13.4 | -0.7 | -1.3 | 41.1 | 0.7
Cc1ccccc1C(=O)NC(=S)NCCC1=CCCCC1 | -0.6 | -1.1 | -4.8 | · | 34.8*
CC(C)C#Cc1ccc2c(c1)O[C@@H](CN(C)S(C)(=O)=O)[C@@H](C)CN([C@@H](C)CO)S2(=O)=O | -4.6 | 10.5 | -0.5 | -0.3 | -3.4
CCOc1ccc(Cl)cc1CNCCCSc1nc(C)cc(C)n1 | · | -0.1 | -5.8 | -0.2 | 19.6*
Cc1ccc2c(c1)nc(NCCO)n2C | -3.0 | · | · | 91.1* | ·
Fc1ccc(CSc2nnc(Cc3sc(-c4ccccc4)nc3-c3ccccc3)o2)cc1 | -5.9 | · | · | -6.0 | ·
O=C(c1ccccc1)N1C[C@H]2[C@@H](c3ccccc31)[C@@H](CO)N2C(=O)c1ccccn1 | 10.3 | -0.2 | 1.8 | 8.8 | 7.8
O=C(c1ccncc1)N1CC2(C1)[C@H](c1ccccc1)[C@@H](CO)N2CC1CCOCC1 | 4.9 | -7.6 | 73.4* | · | 4.1
C[C@H](CO)N1C[C@H](C)[C@@H](CN(C)C(=O)NC2CCCC2)Oc2cc(C#Cc3ccc(F)cc3)ccc2S1(=O)=O | 14.4 | -2.5 | -4.5 | 21.8 | 2.2
O=C(Nc1ccc2c(c1)OCO2)c1cc(C2CCCCN2C(=O)OCCF)on1 (centres undefined) | 6.8 | 1.4 | 20.3* | -0.2 | ·
Cc1cc(C)cc(NC2=C(N)C(=O)c3ccccc3C2=O)c1 | 0.1 | -6.8 | · | -14.7 | 16.1*
O=C(Nc1ccccc1Cl)c1cc(C2CCCCN2C(=O)OCCF)on1 (centres undefined) | 1.7 | -1.3 | -9.7 | 7.8 | ·
COc1ccc([Si](C)(C)[C@@H]2[C@@H](CCO)O[C@]3(C(=O)N4c5c(cc(OC)cc53)C(C)=CC4(C)C)[C@H]2C)cc1 | -8.9 | 6.7 | 2.9 | · | 15.2*
Cc1ccc(S(=O)(=O)Nc2ccc3c(c2)C(=O)N([C@@H](C)CO)C[C@H](C)[C@@H](CN(C)C(=O)Nc2cccc4ccccc24)OCCCC[C@H](C)O3)cc1 | -19.6 | -2.7 | 0.8 | · | 16.4*
CC(C)NC(=O)Nc1ccc2c(c1)C(=O)N([C@@H](C)CO)C[C@H](C)[C@H](CN(C)Cc1ccc(-c3ccccc3)cc1)O2 | -0.5 | -9.5 | 0.1 | -2.9 | 0.4
Cc1cc2oc(=O)cc(Cn3ccnc3)c2cc1Cl | · | -3.9 | 26.0* | 0.1 | -0.5
